Laboratory results as given in ChEMBL document CHEMBL3259662 (ACS Med Chem Lett, 2014).
Converted amounts (≈) assume the structure as drawn. The source made the active and inactive calls. The rule behind the calls is not given here. Peptide text beside a SMILES is read from it. * marks the point of attachment. Boc = CC(C)(C)OC(=O)*; NHBn = c1ccc(CN*)cc1

What was measured:
Vero = assay: Cytotoxicity against African green monkey Vero cells assessed as cell viability after 48 hrs by neutral red uptake assay; format: cell-based; conditions: chlorocebus sabaeus
Outline: (§1)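 Neutral red uptake assay in human cancer lines SK-MEL, KB, BT-549 and SK-OV-3 and in noncancerous mammalian kidney cells VERO and LLC-PK1. The highest tested concentration was 10 μg/mL.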

[1] = Selectivity index, ratio of cytotoxicity for human BT549 cells to IC50 for Cryptococcus neoformans ATCC 90113; format: toxicity, cell-based, BT-549; conditions: read-out: Selectivity Index
KB = assay: Cytotoxicity against human KB cells assessed as cell viability after 48 hrs by neutral red uptake assay; format: cell-based; outline: as §1
Aspergillus fumigatus = assay: Antifungal activity against Aspergillus fumigatus by CLSI method; format: functional, organism-based
SK-MEL = assay: Cytotoxicity against human SK-MEL cells assessed as cell viability after 48 hrs by neutral red uptake assay; format: cell-based; outline: as §1
Cryptococcus neoformans [2] = assay: Ratio of amphotericin B MFC to compound MFC for Cryptococcus neoformans ATCC 90113 after 70 to 74 hrs by CLSI method; format: functional
Cryptococcus neoformans [3] = assay: Antifungal activity against Cryptococcus neoformans ATCC 90113 after 70 to 74 hrs by CLSI method; format: functional, organism-based; conditions: for IC50 / MIC: Cryptococcus neoformans, ATCC 90113
Outline: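 Growth inhibition of C. neoformans per the CLSI protocol. […] MIC is the lowest test concentration with no detectable growth. MFC is the lowest concentration killing 100% of the organism.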

[4] = Selectivity index, ratio of cytotoxicity for human KB cells to IC50 for Cryptococcus neoformans ATCC 90113; format: toxicity, cell-based; conditions: read-out: Selectivity Index
[5] = Selectivity index, ratio of cytotoxicity for pig LLC-PK1 cells to IC50 for Cryptococcus neoformans ATCC 90113; format: toxicity, cell-based; conditions: read-out: Selectivity Index
Pichia kudriavzevii = assay: Antifungal activity against Candida krusei by CLSI method; format: functional, organism-based
Nakaseomyces glabratus = assay: Antifungal activity against Candida glabrata by CLSI method; format: functional, organism-based
LLC-PK1 = assay: Cytotoxicity against pig LLC-PK1 cells assessed as cell viability after 48 hrs by neutral red uptake assay; format: cell-based, Sus scrofa; conditions: llc-pk1, 48 h; outline: as §1
[6] = Selectivity index, ratio of cytotoxicity for human SK-MEL cells to IC50 for Cryptococcus neoformans ATCC 90113; format: toxicity, cell-based; conditions: read-out: Selectivity Index
Candida albicans = assay: Antifungal activity against Candida albicans by CLSI method; format: functional, organism-based
Escherichia coli = assay: Antibacterial activity against Escherichia coli ATCC 35218 after 16 to 20 hrs by CLSI method; format: functional, organism-based
SK-OV-3 = assay: Cytotoxicity against human SKOV3 cells assessed as cell viability after 48 hrs by neutral red uptake assay; format: cell-based; conditions: sk-ov-3, 48 h; outline: as §1
[7] = Selectivity index, ratio of cytotoxicity for African green monkey Vero cells to IC50 for Cryptococcus neoformans ATCC 90113; format: toxicity, cell-based; conditions: read-out: Selectivity Index
[8] = Selectivity index, ratio of cytotoxicity for human SKOV3 cells to IC50 for Cryptococcus neoformans ATCC 90113; format: toxicity, cell-based, SK-OV-3; conditions: read-out: Selectivity Index
BT-549 = assay: Cytotoxicity against human BT549 cells assessed as cell viability after 48 hrs by neutral red uptake assay; format: cell-based; conditions: bt-549, 48 h; outline: as §1
Cryptococcus neoformans [9] = assay: Antifungal activity against Cryptococcus neoformans ATCC 90113 at 20 ug/ml after 70 to 74 hrs by CLSI method; format: functional, organism-based
Outline: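 C. neoformans screened per the CLSI protocol at the highest tested concentration of 20 μg/mL. Compounds showing no activity at this level were scored not active.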

[10] = Retention time of the compound by reverse phase HPLC analysis; format: physicochemical
Outline: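 Reverse-phase HPLC on a C-18 column (25 cm × 4.6 mm, 5 μM) at 1 mL/min over 40 min. The gradient ran 85−5% with A = 0.1% TFA in H2O and B = 0.1% TFA in CH3CN. Detection was at 220 nm.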

Staphylococcus aureus [11] = assay: Antibacterial activity against methicillin-resistant Staphylococcus aureus ATCC 33591 after 16 to 20 hrs by CLSI method; format: functional, organism-based
Staphylococcus aureus [12] = assay: Antibacterial activity against Staphylococcus aureus ATCC 29213 by CLSI method; format: functional, organism-based

| IC50 (Cryptococcus neoformans [3]) | Retention_time [10] | SMILES | Activity (Vero) | selectivity ratio [1] | Activity (KB) | Activity (Aspergillus fumigatus) | Activity (SK-MEL) | selectivity ratio [4] | selectivity ratio [5] | Activity (Pichia kudriavzevii) | Activity (Nakaseomyces glabratus) | Activity (LLC-PK1) | selectivity ratio [6] | Activity (Candida albicans) | Activity (Escherichia coli) | Activity (SK-OV-3) | selectivity ratio [7] | selectivity ratio [8] | Activity (BT-549) | Activity (Cryptococcus neoformans [9]) | further results |
| --- | --- | --- | --- | --- | --- | --- | --- | --- | --- | --- | --- | --- | --- | --- | --- | --- | --- | --- | --- | --- | --- |
| 0.43 µg/mL (≈ 0.649 µM) | – | COc1ccc(-c2nc(C[C@H](NC(=O)[C@@H](N)CCCNC(=N)N)C(=O)N[C@@H](CCCNC(=N)N)C(=O)NCc3ccccc3)c[nH]2)cc1 | > 10 µg/mL | > 23.3 | > 10 µg/mL | inactive | > 10 µg/mL | > 23.3 | > 23.3 | inactive | inactive | > 10 µg/mL | > 23.3 | inactive | inactive | > 10 µg/mL | > 23.3 | > 23.3 | > 10 µg/mL | – | Ratio (Cryptococcus neoformans [2]): 2; MFC100 (Cryptococcus neoformans [3]): 0.63 µg/mL (≈ 0.951 µM); MIC (Cryptococcus neoformans [3]): 0.63 µg/mL (≈ 0.951 µM) |
| – | – | COC(=O)[C@H](CCCNC(=N)N)NC(=O)[C@H](Cc1c[nH]c(-c2ccccc2)n1)NC(=O)[C@@H](N)CCCNC(=N)N | > 10 µg/mL | – | > 10 µg/mL | inactive | > 10 µg/mL | – | – | inactive | inactive | > 10 µg/mL | – | inactive | inactive | > 10 µg/mL | – | – | > 10 µg/mL | inactive | – |
| 10.4 µg/mL (≈ 15.8 µM) | 11.89 min | COC(=O)[C@H](CCCNC(=N)N)NC(=O)[C@H](Cc1c[nH]c(-c2ccccc2)n1)NC(=O)[C@H](CCCNC(=N)N)NC(=O)OC(C)(C)C | > 10 µg/mL | – | > 10 µg/mL | inactive | > 10 µg/mL | – | – | inactive | inactive | > 10 µg/mL | – | inactive | inactive | > 10 µg/mL | – | – | > 10 µg/mL | inactive | – |
| 19.7 µg/mL (≈ 34.5 µM) | – | COC(=O)[C@H](CCCNC(=N)N)NC(=O)[C@H](Cc1c[nH]c(-c2ccc(C)cc2)n1)NC(=O)[C@@H](N)CCCNC(=N)N | > 10 µg/mL | – | > 10 µg/mL | inactive | > 10 µg/mL | – | – | inactive | inactive | > 10 µg/mL | – | inactive | inactive | > 10 µg/mL | – | – | > 10 µg/mL | inactive | – |
| 9.71 µg/mL (≈ 14.5 µM) | 14.76 min | COC(=O)[C@H](CCCNC(=N)N)NC(=O)[C@H](Cc1c[nH]c(-c2ccc(C)cc2)n1)NC(=O)[C@H](CCCNC(=N)N)NC(=O)OC(C)(C)C | > 10 µg/mL | > 1 | > 10 µg/mL | inactive | > 10 µg/mL | > 1 | > 1 | inactive | inactive | > 10 µg/mL | > 1 | inactive | inactive | > 10 µg/mL | > 1 | > 1 | > 10 µg/mL | inactive | – |
| 4.06 µg/mL (≈ 5.9 µM) | 13.59 min | COC(=O)[C@H](CCCNC(=N)N)NC(=O)[C@H](Cc1c[nH]c(-c2ccc(OC)cc2)n1)NC(=O)[C@H](CCCNC(=N)N)NC(=O)OC(C)(C)C | > 10 µg/mL | > 2.5 | > 10 µg/mL | inactive | > 10 µg/mL | > 2.5 | > 2.5 | inactive | inactive | > 10 µg/mL | > 2.5 | inactive | inactive | > 10 µg/mL | > 2.5 | > 2.5 | > 10 µg/mL | – | MFC100 (Cryptococcus neoformans [3]): 5 µg/mL (≈ 7.27 µM); MIC (Cryptococcus neoformans [3]): 5 µg/mL (≈ 7.27 µM) |
| 19 µg/mL (≈ 39.5 µM) | – | COC(=O)[C@H](CCCNC(=N)N)NC(=O)[C@H](Cc1c[nH]cn1)NC(=O)[C@@H](N)CCCNC(=N)N (H-Arg-His-Arg-OMe) | > 10 µg/mL | – | > 10 µg/mL | inactive | > 10 µg/mL | – | – | inactive | inactive | > 10 µg/mL | – | inactive | inactive | > 10 µg/mL | – | – | > 10 µg/mL | inactive | – |
| – | – | N=C(N)NCCC[C@H](NC(=O)[C@H](Cc1c[nH]cn1)NC(=O)[C@@H](N)CCCNC(=N)N)C(=O)NCc1ccccc1 (H-Arg-His-Arg-NHBn) | > 10 µg/mL | – | > 10 µg/mL | inactive | > 10 µg/mL | – | – | inactive | inactive | > 10 µg/mL | – | inactive | inactive | > 10 µg/mL | – | – | > 10 µg/mL | inactive | – |
| – | 10.75 min | COC(=O)[C@H](CCCNC(=N)N)NC(=O)[C@H](Cc1c[nH]cn1)NC(=O)[C@H](CCCNC(=N)N)NC(=O)OC(C)(C)C (Boc-Arg-His-Arg-OMe) | > 10 µg/mL | – | > 10 µg/mL | inactive | > 10 µg/mL | – | – | inactive | inactive | > 10 µg/mL | – | inactive | inactive | > 10 µg/mL | – | – | > 10 µg/mL | inactive | – |
| 0.71 µg/mL (≈ 0.995 µM) | 20.91 min | COC(=O)[C@H](CCCNC(=N)N)NC(=O)[C@H](Cc1c[nH]c(-c2ccc(C(C)(C)C)cc2)n1)NC(=O)[C@H](CCCNC(=N)N)NC(=O)OC(C)(C)C | > 10 µg/mL | > 14.1 | > 10 µg/mL | inactive | > 10 µg/mL | > 14.1 | > 14.1 | inactive | inactive | > 10 µg/mL | > 14.1 | inactive | inactive | > 10 µg/mL | > 14.1 | > 14.1 | > 10 µg/mL | – | MFC100 (Cryptococcus neoformans [3]): 1.25 µg/mL (≈ 1.75 µM); MIC (Cryptococcus neoformans [3]): 1.25 µg/mL (≈ 1.75 µM) |

| SMILES | IC50 (Cryptococcus neoformans [3]) | Retention_time [10] | Activity (Vero) | selectivity ratio [1] | Activity (KB) | Activity (Aspergillus fumigatus) | Activity (SK-MEL) | selectivity ratio [4] | selectivity ratio [5] | Activity (Pichia kudriavzevii) | Activity (Nakaseomyces glabratus) | Activity (LLC-PK1) | selectivity ratio [6] | Activity (Candida albicans) | Activity (Escherichia coli) | Activity (SK-OV-3) | selectivity ratio [7] | selectivity ratio [8] | Activity (BT-549) | Activity (Cryptococcus neoformans [9]) | further results |
| --- | --- | --- | --- | --- | --- | --- | --- | --- | --- | --- | --- | --- | --- | --- | --- | --- | --- | --- | --- | --- | --- |
| N=C(N)NCCC[C@H](NC(=O)[C@H](Cc1c[nH]c(-c2ccc(-c3ccccc3)cc2)n1)NC(=O)[C@@H](N)CCCNC(=N)N)C(=O)NCc1ccccc1 | 0.1 µg/mL (≈ 0.141 µM) | – | > 10 µg/mL | > 100 | > 10 µg/mL | inactive | > 10 µg/mL | > 100 | > 100 | inactive | inactive | > 10 µg/mL | > 100 | inactive | inactive | > 10 µg/mL | > 100 | > 100 | > 10 µg/mL | – | Ratio (Cryptococcus neoformans [2]): 8; MFC100 (Cryptococcus neoformans [3]): 0.16 µg/mL (≈ 0.226 µM); MIC (Cryptococcus neoformans [3]): 0.16 µg/mL (≈ 0.226 µM); IC50 (Staphylococcus aureus [11]): Not Active; MBC100 (Staphylococcus aureus [11]): inactive; MIC (Staphylococcus aureus [11]): inactive; IC50 (Staphylococcus aureus [12]): 15.4 µg/mL (≈ 21.7 µM); MBC100 (Staphylococcus aureus [12]): inactive; MIC (Staphylococcus aureus [12]): inactive |
